Screens as filed in PubChem.
ASAP1 inh – inhibitors of human ASAP1 ArfGAP activity, primary screen, biochemical, fluorescence polarization | inhibition, % at 16.5 µM | 360,000 compounds, 0.19% hits | ASAP1-stimulated ARF1 GTP hydrolysis, GDP FP detection | AID 624377, 2012 | Arf-GAP with SH3 domain, ANK repeat and PH domain-containing protein 1 (Homo sapiens), …; in the data active = inhibition above about 25%;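 also: 0% = vehicle with enzyme and substrate and 100% = no enzyme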
Target sequence (Q9ULH1 325-724 limits assumed): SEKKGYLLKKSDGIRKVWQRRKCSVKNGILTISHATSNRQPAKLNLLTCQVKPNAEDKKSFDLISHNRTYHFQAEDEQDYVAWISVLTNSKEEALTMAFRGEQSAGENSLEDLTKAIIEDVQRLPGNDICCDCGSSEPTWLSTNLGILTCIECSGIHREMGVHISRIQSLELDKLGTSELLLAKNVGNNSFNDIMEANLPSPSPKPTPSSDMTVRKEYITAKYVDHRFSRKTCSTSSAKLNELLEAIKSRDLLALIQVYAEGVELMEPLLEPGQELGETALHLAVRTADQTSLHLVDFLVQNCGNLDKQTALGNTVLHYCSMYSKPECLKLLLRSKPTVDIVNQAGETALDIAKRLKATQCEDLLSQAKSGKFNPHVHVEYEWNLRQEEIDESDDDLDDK
PAFAH1B3 FP inh – PAFAH1B3 enzyme inhibitors, primary screen, biochemical, fluorescence polarization, human | Platelet-activating factor acetylhydrolase IB subunit alpha1 (Homo sapiens), Q15102 | 340,000 compounds, 0.28% hits | inhibition, % at 3.39 µM | recombinant PAFAH1B3, FP-rhodamine probe;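 active = inhibition above the screen-wide average of all tested compounds plus 3 SD, cut at about 25% in these data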;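 also: 0% = enzyme with DMSO only and 100% = wells lacking PAFAH1B3 protein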
Target sequence (Q15102 whole entry, looked up): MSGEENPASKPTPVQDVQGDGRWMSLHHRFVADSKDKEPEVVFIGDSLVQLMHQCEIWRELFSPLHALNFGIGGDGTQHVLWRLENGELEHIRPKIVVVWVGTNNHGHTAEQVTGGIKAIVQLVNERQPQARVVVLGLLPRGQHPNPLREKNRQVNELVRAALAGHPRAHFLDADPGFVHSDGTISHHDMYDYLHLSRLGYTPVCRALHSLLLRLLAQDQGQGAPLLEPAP
PAFAH2 inh – PAFAH2 enzyme inhibitors, primary screen, biochemical, fluorescence polarization, human | Platelet-activating factor acetylhydrolase 2, cytoplasmic (Homo sapiens), Q99487 | inhibition, % at 3.39 µM | AID 492956, 2010 | recombinant PAFAH2, FP-rhodamine activity probe | 340,000 compounds, 0.99% hits;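 active = inhibition above the mean over all tested compounds plus 3 SD, cut at about 30% in these data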;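 also: inhibitors block probe labeling of enzyme so polarization drops; 0% = enzyme with DMSO and 100% = wells lacking PAFAH2 protein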
pPAFAH FP inh – pPAFAH enzyme inhibitors, primary screen, biochemical, fluorescence polarization, human; Platelet-activating factor acetylhydrolase (Homo sapiens), Q13093; recombinant pPAFAH, FP-rhodamine probe fluorescence polarization; inhibition, % at 3.39 µM; 330,000 compounds, 1.5% hits; AID 463082, 2010;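 active = inhibition above the mean inhibition across the screen plus 3 SD, cut at about 25% in these data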;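 also: inhibitors block binding of the rhodamine activity-based probe so polarization drops; 0% = enzyme with DMSO and 100% = wells lacking pPAFAH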
ARFGAP1 inh – inhibitors of rat ARFGAP1 GAP activity, primary screen, biochemical, fluorescence polarization, GDP tracer. Arfgap1-stimulated ARF1 GTP hydrolysis, GDP FP detection. inhibition, % at 16.5 µM. 360,000 compounds, 0.26% hits;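 active = inhibition above a per-plate limit, mean inhibition of low control wells plus 3 SD, cut at about 25% in these data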;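 also: 0% = DMSO wells with enzyme and 100% = wells lacking Arfgap1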
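Material: rat Arfgap1 GAP domain (His6, aa 1-136), purified enzyme. Also added: human ARF1(Δ1-17)-GTP substrate. Compound dosing: 16.5 µM single point, 1.26% DMSO. Timing: enzyme reaction 120 min at 25 °C after 20 min preincubation. Signal: GDP detection by fluorescence polarization. Read-out basis: percent inhibition of GAP-stimulated GDP formation, scaled between DMSO and no-Arfgap1 medians.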
PAFAH1B2 inh – PAFAH1B2 enzyme inhibitors, primary screen, biochemical, fluorescence polarization, human; Platelet-activating factor acetylhydrolase IB subunit alpha2 (Homo sapiens), P68402; inhibition, % at 3.39 µM; recombinant PAFAH1B2, FP-rhodamine activity probe; 340,000 compounds, 1.2% hits;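 active = inhibition above the mean of all tested compounds plus 3 SD, cut at about 24% in these data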;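 also: 0% = enzyme with DMSO and 100% = wells lacking PAFAH1B2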
PAFAH2 FP conf – PAFAH2 enzyme inhibitors, confirmation, biochemical, fluorescence polarization, human; shares compounds with PAFAH2 inh; recombinant PAFAH2, FP-rhodamine activity probe; inhibition, % at 3.39 µM; 2,300 compounds, 65% hits;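 active = mean inhibition over three repeats above a set limit taken from the earlier primary screen, cut at about 30% in these data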;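 also: inhibitor blocks binding of rhodamine activity probe so polarization falls; 0% = enzyme with DMSO and 100% = wells lacking PAFAH2 protein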
Active calls of the source: *; . = not tested or not shown. Most compounds without a hit are left out; they make up all but 2.7% or so of the library.

SMILES	ASAP1 inh	PAFAH1B3 FP inh	PAFAH2 inh	pPAFAH FP inh	ARFGAP1 inh	PAFAH1B2 inh	PAFAH2 FP conf
CCOc1ccc(NC(=O)COC(=O)C2C3CC4OC(=O)C2C4C3)cc1 (stereo not drawn)	-5.7	1.6	47.1*	-1.9	-1.3	0.7	40.2*
CC(=O)Nc1cccc2c1Cc1ccccc1-2	.	2.0	42.2*	8.7	.	2.2	-1.7
COc1ccc(Cn2cc(CN3CC(N4CCN(C5CCN(C)CC5)CC4)CS3(=O)=O)nn2)cc1 (stereo not drawn)	-5.2	.	.	.	0.7	.	.
CC(C)(C)c1ccc(C(=O)OCC(=O)NCc2ccco2)cc1	-6.0	11.5	55.0*	18.7	10.9	11.0	56.5*
CCN(c1ccc(NC(=O)COC(=O)c2ccc(C)s2)cc1)C(C)C	-6.5	5.5	46.5*	18.4	-1.2	-1.0	40.0*
COc1cc(SC)ccc1C(=O)OCC(=O)NC1CC1	16.9	8.8	4.2	3.4	2.1	4.9	.
CN(C)CCNC(=O)c1cccc(-c2cnc3c(NC=O)cc(-c4ccc(F)cc4)cn23)c1	-3.1	.	.	.	-1.5	.	.
CCC(CC)C(=O)OCC(=O)Nc1cccc([N+](=O)[O-])c1	-1.4	4.8	36.1*	2.5	4.5	-1.0	27.0
CCOc1cc(C(=O)OCC(=O)Nc2ccc(Cl)cn2)ccc1OCC(=O)N1CCOCC1	10.9	3.2	83.2*	21.9	-9.5	1.6	71.3*
COc1ccc(-c2csc(Nc3ccc(Oc4ccccc4)cc3)n2)cc1	-0.1	.	.	.	6.8	.	.
COc1ccc2ccccc2c1/C=N/Nc1ccc(Cl)c(C(=O)O)c1	-3.7	10.9	11.2	10.2	-2.8	1.8	.
CCOc1ccc(S(=O)(=O)N2CCN(C(=O)c3cc(C4CC4)nn3-c3ccccc3)CC2)cc1	7.0	-0.9	3.0	.	-6.3	6.0	.
CCC(C)c1ccccc1NC(=O)COC(=O)c1ccc(C)c(NC(=O)c2ccco2)c1 (stereo not drawn)	8.1	3.7	78.3*	0.6	-4.7	-0.5	73.6*
COc1cccc(C2C(C(=O)c3cc4ccccc4o3)=C(O)C(=O)N2c2cc(C)on2)c1OC (stereo not drawn)	-11.1	6.3	35.5*	4.9	-3.2	2.3	23.7
COc1cccc(C(=O)OCC(=O)NCCC2=CCCCC2)c1	8.0	2.4	37.6*	22.2	-1.3	3.2	23.1
CC1=C[C@@H]2[C@H]3C(=O)N(Cc4ccccc4)C(=O)[C@H]3[C@@H]1[C@@H]1O[C@@]3(C(=O)N(C)c4ccccc43)C3=C(CCCC3=O)N21	-12.5	.	.	.	11.5	.	.
Nc1nc(SCc2ccc(Br)cc2)n[nH]1	-4.7	14.1	0.8	4.0	4.2	15.5	.
O=C(COC(=O)c1ccccc1O)NC12CC3CC(CC(C3)C1)C2	3.8	8.2	68.3*	10.8	0.0	10.9	62.7*
COc1cc(C(=O)OCn2nnc3ccccc3c2=O)cc(OC)c1OC	-1.6	1.2	-11.1	-5.7	-6.8	4.8	.
CC1CC(C)CN(C(=O)/C(=C\c2ccccc2)c2ccccc2)C1 (stereo not drawn)	-11.6	-4.3	1.6	2.1	0.1	4.4	.
COc1cc(/C=C/C(=O)OCC(=O)Nc2ccc3c(c2)OCCO3)ccc1OCC#N	12.2	4.3	42.0*	-4.0	23.4	-2.3	51.1*
CC(NC(=O)COC(=O)c1cccc(S(=O)(=O)N2CCCC2)c1)c1ccccc1 (stereo not drawn)	-2.3	8.6	53.2*	10.5	-0.9	5.3	39.6*
Oc1oc(-c2ccccc2)nc1C=Nc1ccccc1	-8.7	6.3	27.9	3.2	5.6	4.8	.
CCN1C(=O)N[C@H]2C[C@@H](c3ccccc3)[C@@H](C)[C@@H](C(=O)N3CCCC3)C[C@H]21	-10.0	.	.	.	-4.1	.	.
C/C(=N\NC(=O)c1ccc(Cl)c(Cl)c1)c1ccc(Br)s1	-15.0	9.1	-1.0	1.9	-16.5	2.9	.
SMILES	ASAP1 inh	PAFAH1B3 FP inh	PAFAH2 inh	pPAFAH FP inh	ARFGAP1 inh	PAFAH1B2 inh	PAFAH2 FP conf
COC(=O)c1c(-c2c(Cl)cccc2Cl)noc1NC(=O)NN1CCCCC1	2.1	4.7	74.6*	15.4	-1.6	4.8	68.2*
S=c1[nH]nc(-c2ccc(Br)cc2)n1Cc1ccccc1	-1.1	13.6	6.4	-0.2	-8.3	22.4	.
O=C(COC(=O)CC(c1ccccc1)c1ccccc1)Nc1cccc(F)c1	3.1	4.4	76.9*	13.2	1.2	5.2	69.0*
Oc1cc2c(cc1O)[C@H]1c3ccc(O)c(O)c3OC[C@@]1(O)C2	3.0	5.1	15.3	-0.7	-10.0	2.0	.
O=C(COc1ccc(Br)cc1)Nc1nnc(C2CC2)s1	3.6	-8.2	6.6	4.9	1.9	-10.2	.
CC1CCCC(NC(=O)COC(=O)c2cccnc2Cl)C1C (stereo not drawn)	-1.0	3.2	66.6*	7.0	-3.4	5.7	50.8*
CCOC(=O)CCC(NC(=O)c1ccc(Nc2nc3ccccc3nc2C(=O)OCC)cc1)C(=O)OCC (stereo not drawn)	-8.6	4.3	-3.2	.	-24.9	5.8	.
Oc1oc(-c2ccccc2)nc1C=NCc1ccccc1	-7.1	11.2	45.1*	17.6	-6.4	4.5	37.3*
COc1cccc(C(=O)O/N=C2\CCS(=O)(=O)c3sccc32)c1	-7.5	2.0	69.6*	13.2	-4.0	8.0	36.6*
Cc1cccnc1N=O	15.0	.	.	.	5.4	.	.
C[C@H]1CN(S(=O)(=O)C(C)(C)C)[C@H](CCO)/C1=C\CCO	-4.5	.	.	.	-3.0	.	.
COc1cc(/C=C/C(=O)OCC(=O)N2CCc3ccccc3C2)ccc1O	0.9	8.4	35.0*	7.6	-11.0	-0.1	35.5*
CC1CCCC(NC(=O)COC(=O)c2cc3ccccc3oc2=O)C1C (stereo not drawn)	-0.1	9.9	37.2*	-6.1	8.1	11.5	21.0
CC1CCCCC1NC(=O)COC(=O)c1ccc2c(c1Cl)C(=O)c1ccccc1C2=O (stereo not drawn)	0.0	5.2	53.9*	20.3	2.3	0.2	54.9*
COc1ccccc1NC(=O)CCSc1nnc(-c2ccncc2)o1	7.1	6.7	0.7	4.7	13.4	0.9	.
CC(C)OC(=O)N(C)C[C@H]1OCc2cnnn2CCCC(=O)N([C@H](C)CO)C[C@H]1C	10.2	.	.	.	-0.8	.	.
